The subject of test [1] is Jurkat. Put plainly: Cytotoxicity against human Jurkat cells after 24 hrs by PI staining based flow cytometry. Format: functional, cell-based. The essentials:
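Jurkat cells (10^6) were exposed to increasing concentrations for 24 h, then stained with propidium iodide (10 µg/mL in PBS) for 1 min at room temperature. Membrane-compromised cells were counted immediately by flow cytometry with 488 nm excitation.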

In test [2] the test system is Jurkat. Put plainly: Cell cycle arrest in human Jurkat cells assessed as apoptotic cells at 25 uM after 24 hrs by flow cytometry. Format: functional. The method in brief: (§1)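 Jurkat cells in RPMI 1640 with 10% FBS, 2 mM glutamine and antibiotics, at 37 °C and 5% CO2, were treated for 24 h. Cells were fixed in 70% ethanol for 24 h at 4 °C, washed with PBS containing 4% glucose, and digested with RNase A (50 U/mL) plus PI staining for 1 h at RT. The subdiploid (sub-G0/G1) fraction was measured by flow cytometry.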

Test [3] concerns Jurkat. Briefly: Cell cycle arrest in human Jurkat cells assessed as increase in apoptotic cells after 24 hrs by flow cytometry. Format: functional, cell-based. The method in brief: as §1
Test [4] is described as follows: Cytotoxicity against human 293T cells after 48 hrs by calcein-AM assay. The format is cell-based. The following applies: HEK-293T. The method in brief:
(§2)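 Adherent lines were grown in DMEM with 10% heat-inactivated FBS, 2 mM glutamine, penicillin and streptomycin, seeded at 10^4 cells/well, and exposed to increasing concentrations for 48 h. DMSO stocks were diluted in medium, with final DMSO ≤1%. Calcein-AM (1 µM final) was added for 60 min, stopped on ice, and cells were washed twice with cold HBSS. Fluorescence was read at 485/535 nm to derive IC50.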

The test system of test [5] is A549. Briefly: Cytotoxicity against human A549 cells after 48 hrs by calcein-AM assay. Format: functional, cell-based. The settings on record: A549, 48 h. The method in brief:
as §2

The subject of test [6] is AGS. Briefly: Cytotoxicity against human AGS cells after 48 hrs by calcein-AM assay. Format: functional, cell-based. The essentials:
as §2

In test [7] the test system is HCT-116. Put plainly: Cytotoxicity against human HCT116 cells after 48 hrs by calcein-AM assay. The format is functional, cell-based. The settings on record: HCT-116, 48 h. The method in brief: as §2
Test [8] has as its system HeLa. Put plainly: Cytotoxicity against human HeLa cells after 48 hrs by calcein-AM assay. Format: functional, cell-based. The essentials:
as §2

Test [9] has as its system Jurkat. Put plainly: Cell cycle arrest in human Jurkat cells assessed as apoptotic cells at 10 uM after 24 hrs by flow cytometry. The format is functional. The essentials: as §1
The subject of test [10] is Jurkat 5.1 (human). Put plainly: Inhibition of TNF-alpha-induced NF-kappaB activation in human Jurkat 5.1 cells by luciferase assay relative to control.

The structures appear in SMILES notation. pIC50: −log10 of the molar value. The source made the active and inactive calls. The rule behind the calls is not given here.

The compound `COC1=C(C/C=C(\C)CCC=C(C)C)C(=O)C2=C(C1=O)S(=O)(=O)CCN2` [APLIDINONE A] had a pIC50 in test [1] of 4.35.

Take `CCC1=C(OC)C(=O)C2=C(C1=O)S(=O)(=O)CCN2`: the pIC50 was less than 4.30 in test [1]; 4.49 in test [4]; less than 4.30 in test [5]; less than 4.30 in test [6]; less than 4.30 in test [7]; less than 4.30 in test [8]. In addition, the Activity in [2] was determined as 9.6%. For the same compound, the outcome in [3] was Active.

With `CCCCCCCCC1=C(OC)C(=O)C2=C(C1=O)S(=O)(=O)CCN2`, the negative-log IC50 (pIC50) in test [1] is 4.68; in [4], 5.06; in test [5] it was 4.89; in [6], 5.14; in [7], 4.85; in test [8] it was 4.61. The Activity in test [9] was determined as 26.5%; in test [2], 45%. The outcome in [10] was Active.

As to `CCCCCCCCCCCCCCC1=C(OC)C(=O)C2=C(C1=O)S(=O)(=O)CCN2`, the pIC50 in test [1] was less than 4.30; in [4], 4.32; in test [5], 4.29; in test [6] it was 4.35; in test [7], 4.35; in [8], 4.32.

Consider `CCCCCCCCC1=C(OC)C(=O)C2=C(NCCS2(=O)=O)C1=O`, for which the negative-log IC50 (pIC50) in [1] is less than 4.30. The outcome in [3] was Active.

`CCCCCCCCCCCCCCC1=C(OC)C(=O)C2=C(NCCS2(=O)=O)C1=O` had a pIC50 in test [1] of less than 4.30.

Compound `CCC1=C(OC)C(=O)C2=C(NCCS2(=O)=O)C1=O` gave a pIC50 in [1] of less than 4.30. For the same compound, in [3], the outcome was Active. For the same compound, the result in [10] was inactive.

These data come from ChEMBL document CHEMBL1158528, “Synthesis of structurally simplified analogues of aplidinone A, a pro-apoptotic marine thiazinoquinone” (Bioorg Med Chem, 2010).
